Screens from PubChem BioAssay.
Shown are actives, neighbours in structure and some others; about 1.8% of the full set was active somewhere.
M4 antag – human M4 muscarinic receptor antagonists, primary screen, CHO cells, Fluo-8 calcium fluorescence; Muscarinic acetylcholine receptor M4 (Homo sapiens), P08173; 360,000 tested, 0.73% active; inhibition, % at 3 µM; CHO-hM4 cells, ACh EC80;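 active = inhibition above its plate's cutoff, the mean inhibition of sample wells plus 3 SD, cut at about 27% in these data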;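 note: 0% = acetylcholine EC80 with DMSO and 100% = DMSO without agonist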
M5 PAM – human M5 muscarinic receptor positive allosteric modulators, primary screen, CHO-K1 cells, Fluo-8 calcium fluorescence. activation, % at 3 µM. CHO-K1 hM5, ACh EC20 PAM; 0% = ACh EC20, 100% = ACh EC100. 360,000 tested, 0.3% active. Muscarinic acetylcholine receptor M5 (Homo sapiens), P08912;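 active = activation above the run cutoff, the mean activation of all test compounds plus 3 SD, cut at about 18% in these data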
Target sequence (P08912 whole entry, looked up): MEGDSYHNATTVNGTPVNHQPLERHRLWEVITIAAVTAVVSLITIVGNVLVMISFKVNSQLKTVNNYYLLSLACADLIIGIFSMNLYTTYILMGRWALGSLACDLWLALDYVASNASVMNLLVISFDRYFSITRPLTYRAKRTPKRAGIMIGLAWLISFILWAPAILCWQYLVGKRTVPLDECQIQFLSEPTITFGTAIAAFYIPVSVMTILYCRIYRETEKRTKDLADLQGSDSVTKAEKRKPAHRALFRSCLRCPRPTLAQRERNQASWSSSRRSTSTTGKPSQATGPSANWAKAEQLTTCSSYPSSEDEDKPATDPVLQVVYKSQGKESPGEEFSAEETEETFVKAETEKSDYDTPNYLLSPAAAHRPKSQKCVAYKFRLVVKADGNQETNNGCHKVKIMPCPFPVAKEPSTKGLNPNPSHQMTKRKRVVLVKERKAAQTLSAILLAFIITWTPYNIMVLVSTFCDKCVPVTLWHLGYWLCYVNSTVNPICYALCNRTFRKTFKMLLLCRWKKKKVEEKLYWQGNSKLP
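System: CHO-K1 hM5 cells. Reagent: acetylcholine, EC20 level. Compound dosing: single dose, 3 µM nominal final test concentration. Timing: Post-acetylcholine fluorescence recording 140 s. Detection: Fluo-8 calcium fluorescence. Read-out: % activation, ACh-normalized. Benchmarks: ACh EC20 and EC100 wells. Repeats: singlicate, one well per test compound.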
CHRM4 PAM – human M4 muscarinic receptor positive allosteric modulators, primary screen, CHO-K1 cells, Fluo-8 calcium fluorescence; CHO-K1 hM4/Gqi5, ACh EC20; 0% = ACh EC20, 100% = maximal ACh; activation, % at 3 µM; Muscarinic acetylcholine receptor M4 (Homo sapiens), P08173; 360,000 tested, 0.4% active;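 active = activation above its plate's cutoff, the mean activation of sample wells plus 3 SD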
M4 ag – human M4 muscarinic receptor agonists, primary screen, CHO-K1 cells, Fluo-8 calcium fluorescence; Muscarinic acetylcholine receptor M4 (Homo sapiens), P08173; CHO-K1 hM4/Gqi5; vehicle 0%, full acetylcholine response 100%; activation, % at 3 µM; 360,000 tested, 0.14% active; AID 624127, 2012;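 active = activation above the run mean over all test wells plus 3 SD, cut at about 32% in these data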;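 note: peak over basal fluorescence ratio per well then scaled between controls; 0% = DMSO wells and 100% = acetylcholine at EC100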
M5 antag – human M5 muscarinic receptor antagonists, primary screen, CHO cells, Fluo-8 calcium fluorescence; 360,000 tested, 0.59% active; CHO-hM5 cells, ACh EC80; inhibition, % at 3 µM; Muscarinic acetylcholine receptor M5 (Homo sapiens), P08912;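 active = inhibition above a per-plate cutoff, the mean of that plate's test compounds plus 3 SD, cut at about 27% in these data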;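 note: 0% = acetylcholine EC80 with DMSO and 100% = DMSO without agonist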
M5 ag – human M5 muscarinic receptor agonists, primary screen, CHO-K1 cells, Fluo-8 calcium fluorescence | Muscarinic acetylcholine receptor M5 (Homo sapiens), P08912 | CHO-K1 hM5 cells; 0% DMSO wells, 100% maximal acetylcholine response | activation, % at 3 µM | 360,000 tested, 0.19% active;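 active = activation above the run's mean over test compounds plus 3 SD, cut at about 23% in these data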;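 note: signal is peak over basal fluorescence ratio across the kinetic read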
* hit, by the source's call.

Results for C(=C\c1ccccc1)/CN1CCN(C(c2ccccc2)c2nnnn2-c2ccc3c(c2)OCCO3)CC1 (stereo unspecified) ?
M4 antag: 31.8*; M5 PAM: -22.5; CHRM4 PAM: -16.1; M4 ag: 3.3; M5 antag: 75.0*; M5 ag: -7.6

Results for COc1cccc(NC(=O)c2ccc(N3C(=O)C4CCC(C)CC4C3=O)cc2)c1 (stereo unspecified) ?
M4 antag: -20.5; M5 PAM: -13.2; CHRM4 PAM: -3.9; M4 ag: 19.4; M5 antag: 29.2*; M5 ag: -0.9

What do the screens show for `COc1ccc(-c2noc(CN3CCCCC3c3nccn3C)n2)cc1` (stereo unspecified)?
M4 antag: 10.3; M5 PAM: -13.4; CHRM4 PAM: -18.1; M4 ag: 0.3; M5 antag: 11.5; M5 ag: -16.1

How did Cc1ccc(S(=O)(=O)c2nc(-c3ccccc3)oc2N2CCC(C(N)=O)CC2)cc1 do in these assays?
M4 antag: -6.7; M5 PAM: 4.1; CHRM4 PAM: 2.7; M4 ag: 0.2; M5 antag: -1.8; M5 ag: -0.8

Results for O=C1NC2(CCOc3ccccc32)C(=O)N1CC(=O)N(Cc1ccccc1)C1CCS(=O)(=O)C1 (stereo unspecified) ?
M4 antag: -4.2; M5 PAM: 22.5*; CHRM4 PAM: 4.4; M4 ag: 0.6; M5 antag: -22.5; M5 ag: -0.2

Results for COc1ccc(-c2csc(N(CCCN(C)C)C(=O)c3ccccc3C)n2)cc1 ?
M4 antag: 5.5; M5 PAM: -2.6; CHRM4 PAM: -11.3; M4 ag: 15.6; M5 antag: 9.2; M5 ag: -5.6

What do the screens show for `CC(=O)c1ccc(-c2ccc(C(=O)N3CCCc4ccccc43)o2)cc1`?
M4 antag: -1.6; M5 PAM: 7.1; CHRM4 PAM: -4.7; M4 ag: 1.4; M5 antag: 5.1; M5 ag: -4.2

What do the screens show for `O=[N+]([O-])c1ccc(Nc2ccc(Cl)cc2)nc1`?
M4 antag: 5.4; M5 PAM: -15.0; CHRM4 PAM: -12.6; M4 ag: 8.3; M5 antag: 30.7*; M5 ag: -4.2

What do the screens show for `C=CCn1c(SCC(=O)NCCc2ccccc2)nnc1C1CC1`?
M4 antag: -7.3; M5 PAM: -17.0; CHRM4 PAM: -3.0; M4 ag: 16.0; M5 antag: 17.3; M5 ag: -1.7

What do the screens show for `O=C(Nc1cccc(C(F)(F)F)c1)C1Cc2c(-c3ccc(Cl)cc3)ccnc2O1` (stereo unspecified)?
M4 antag: -36.6; M5 PAM: -1.1; CHRM4 PAM: 16.7*; M4 ag: 1.4; M5 antag: -5.2; M5 ag: 0.7

What do the screens show for `CNC(=S)N1CCN(c2cccc(OC)c2)CC1`?
M4 antag: 32.9*; M5 PAM: 6.7; CHRM4 PAM: 17.4; M4 ag: 2.3; M5 antag: -0.7; M5 ag: -1.4

Results for CCOc1ccc2[nH]c(=O)c(CN(CCN3CCCC3)C(=S)Nc3ccccc3OC)cc2c1 ?
M4 antag: -11.0; M5 PAM: -0.6; CHRM4 PAM: 3.4; M4 ag: 1.1; M5 antag: 4.2; M5 ag: -3.1

How did CCOC(=O)CCN(C(=S)Nc1ccccc1)C1CCCCC1 do in these assays?
M4 antag: -1.3; M5 PAM: -7.4; CHRM4 PAM: -0.2; M4 ag: 0.5; M5 antag: 14.5; M5 ag: -2.4

Results for CC(=O)[C@@]1(O)CC[C@H]2[C@@H]3C[C@H](C)C4=CC(=O)CC[C@]4(C)[C@H]3CC[C@@]21C ?
M4 antag: 32.8*; M5 PAM: -2.6; CHRM4 PAM: -11.1; M4 ag: 1.7; M5 antag: -3.5; M5 ag: -0.4

Results for COc1ccc(C2=NOC3(CC(=O)N(c4ccc(F)cc4)C3=O)C2)cc1 (stereo unspecified) ?
M4 antag: -17.9; M5 PAM: 14.3; CHRM4 PAM: 34.7*; M4 ag: 1.5; M5 antag: -16.6; M5 ag: 6.6

How did Cc1cccc(CSC(=N)N)c1 do in these assays?
M4 antag: 5.6; M5 PAM: -3.2; CHRM4 PAM: -0.3; M4 ag: 1.4; M5 antag: 4.6; M5 ag: -5.3

What do the screens show for `Cc1cccc(C(=O)N[C@H](C(=O)NCCc2ccc(Cl)cc2)C(C)C)c1`?
M4 antag: 4.5; M5 PAM: 3.1; CHRM4 PAM: 1.7; M4 ag: 1.3; M5 antag: 6.9; M5 ag: -1.1

How did O=C(O)c1ccc(NS(=O)(=O)c2ccc(Cl)c(C(=O)Nc3ccccc3[N+](=O)[O-])c2)cc1 do in these assays?
M4 antag: 2.4; M5 PAM: 5.8; CHRM4 PAM: -1.1; M4 ag: 0.2; M5 antag: -8.9; M5 ag: 4.7

Results for O=C(N/N=C\c1cn(-c2ccccc2)nc1-c1ccccc1)c1ccc(Br)o1 ?
M4 antag: 27.1*; M5 PAM: -9.3; CHRM4 PAM: 26.8; M4 ag: 9.3; M5 antag: 13.9; M5 ag: -3.5

What do the screens show for `Cc1nn(-c2nc3ccccc3s2)c(C)c1Oc1ccccc1O`?
M4 antag: 32.3*; M5 PAM: -7.8; CHRM4 PAM: -30.4; M4 ag: 37.5*; M5 antag: -0.2; M5 ag: 3.3

How did Cc1ccc2cc(NC(=O)c3ccc(C(C)(C)C)cc3)ccc2n1 do in these assays?
M4 antag: 20.3; M5 PAM: -0.5; CHRM4 PAM: 11.3; M4 ag: 21.0; M5 antag: 27.4*; M5 ag: -2.5

Results for CC(=O)Nc1ccc(OCCCN2CCC(C(O)(c3ccccc3)c3ccccc3)CC2)cc1 ?
M4 antag: 86.4*; M5 PAM: -23.2; CHRM4 PAM: -13.9; M4 ag: 5.5; M5 antag: 64.3*; M5 ag: -6.8

What do the screens show for `COc1ccc(C(=O)Nc2ccc(C3CC3(Cl)Cl)cc2)cc1` (stereo unspecified)?
M4 antag: -1.8; M5 PAM: -11.5; CHRM4 PAM: -8.8; M4 ag: 9.5; M5 antag: 11.2; M5 ag: -1.6

How did Cc1cccc(CN(C)C[C@H]2OCc3cnnn3CCCC(=O)N([C@@H](C)CO)C[C@@H]2C)c1 do in these assays?
M4 antag: -3.2; M5 PAM: 0.5; CHRM4 PAM: 8.0; M4 ag: 0.6; M5 antag: 4.5; M5 ag: 0.2
